As usually defined, the AC50 is the concentration at which the activity in the assay is half-maximal.

Molecules are shown by their SMILES. Results filed as inconclusive are left out. Activity calls are given as the source filed them.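 The calls were made as follows: active = compound whose fitted half-maximal concentration, in every repeat run, is at most twice the top dose tested; inconclusive = repeat runs disagree, or a flat or poor curve fit; inactive = every repeat run called inactive.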

The record followed here is PubChem BioAssay AID602190 (Broad Institute, 2012).

The test system of assay [1] is C. albicans CaCi-2 growth, Alamar Blue fluorescence, 48 h. The experiment in a line: single-agent growth inhibition of C. albicans CaCi-2, dose response, CaCi-2 strain, plate reader, dry powder (AID 602190). The procedure, abridged: (§1)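 Assay system: Candida albicans strain CaCi-2, a fluconazole-resistant clinical isolate; amount: fungal inoculum at starting OD600 of 0.00015; buffer or medium: RPMI 1640 with MOPS, uridine, glucose; incubation: 48 h static exposure at 37 °C, 2 h Alamar Blue; measure: growth inhibition from lowered fluorescence; signal: Alamar Blue fluorescence reporting fungal metabolic activity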

Assay in assay [2]: as above
Conditions: C. albicans CaCi-2 growth, Alamar Blue fluorescence, 48 h; at 26 µM (top of the series). The procedure, abridged: as §1
In general terms: Alamar Blue is a resazurin reagent that responds to reducing activity.

Consider `C/C(=N\NC(=O)c1cc2ccccc2cc1O)c1ccccn1`, for which the AC50 in assay [1] is 6.11 µM. For the molecule `C=CCNC(=S)N/N=C(\C)c1ccccn1`, the activity change, negative = inhibition in assay [2] was -68% (inactive). Turning to `Oc1c(C(c2ccc(Cl)cc2)N2CCCC2)ccc2cccnc12` (stereo unspecified), the concentration at half-maximal activity (AC50) in assay [1] is 5.03 µM.

Take `Oc1c(CN2CCc3ccccc3C2)cc(Cl)c2cccnc12`: the AC50 in assay [1] is 1.57 µM.

Turning to `O=C(Nc1nnc(-c2ccc3c(c2)CCCC3)o1)c1ccccc1`, the AC50 in assay [1] was 17.6 µM. For the molecule `Oc1c(CN2CCN(c3ccccc3)CC2)cc(Cl)c2cccnc12`, the AC50 in assay [1] was 2.72 µM. With `O=C(Nc1nc(-c2ccccn2)cs1)c1ccc(Br)s1`, the AC50 in assay [1] is 5.53 µM. As to `O=C(NNC(=S)Nc1ccc(Cl)c(Cl)c1)c1ccccn1`, the AC50 in assay [1] was 13 µM. Regarding `O=C(Nc1nc(-c2ccc3c(c2)CCCC3)cs1)c1ccccc1`, in assay [2], the activity change, negative = inhibition is -18.1% (inactive). On to `O=C(Nc1nnc(-c2ccc3c(c2)CCCC3)o1)c1ccc(Cl)cc1Cl`, for which the AC50 in assay [1] is 17.9 µM.

Turning to `Cc1ccc(-c2nc3c(Cl)cc(Cl)cc3c(=O)n2O)cc1`, the activity change, negative = inhibition in assay [2] is -45% (inactive).

For `O=C(Nc1nc(-c2ccccn2)cs1)c1ccccc1`, the activity change, negative = inhibition in assay [2] is 6.07% (inactive). Turning to `Cc1cc(C)n(-c2nc3ccccc3c(=O)n2OCC#N)n1`, in assay [1], the AC50 is 6.87 µM.

Turning to `O=C(Nc1nc(-c2ccccc2)cs1)c1ccc(Br)s1`, the activity change, negative = inhibition in assay [2] is -11.8% (inactive).

Consider `O=C(Oc1c(Cl)cc(Cl)c2cccnc12)c1ccco1`, for which the AC50 in assay [1] was 0.708 µM.

Consider `Cc1ccc(C(=O)Nc2nnc(-c3ccccc3)o2)cc1C`, for which the activity change, negative = inhibition in assay [2] was -9.38% (inactive). On to `O=C(Nc1nc(-c2ccccn2)cs1)c1ccc(Cl)s1`, for which the AC50 in assay [1] was 6.89 µM. Still for that read-out and setting: to `CCOC(=O)N1C(=O)C2(CCCCC2)N(c2ccc(C)cc2)C1=S` belongs 4.29 µM; to `CN1CCN(C(c2ccc(C(F)(F)F)cc2)c2ccc3cccnc3c2O)CC1` (stereo unspecified), 4.75 µM; to `Oc1c(C(c2ccccc2Cl)N2CCCCC2)ccc2cccnc12` (stereo unspecified), 8.88 µM.

On to `NC(=O)c1cccc(C(=O)Nc2nc(-c3ccc4c(c3)CCCC4)cs2)c1`, for which the activity change, negative = inhibition in assay [2] is 4.94% (inactive).
